KCNQ1 inh = inhibitors of human KCNQ1 potassium channel; P51787; CHO-K1 KCNQ1, FluxOR thallium flux fluorescence; active compounds read high; B-score at 10 µM; 1.3% of 310,000 active; AID 2642;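 active = compounds whose thallium flux B-score, printed positive for inhibition, exceeds three library SD while starting fluorescence stays within three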;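 note: channel opened by potassium depolarization with thallium stimulus after 20 min compound exposure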
KCNQ1 act = human KCNQ1 channel potentiation or activation; P51787; AID 2648; 0.35% of 310,000 active; CHO-K1 KCNQ1, thallium flux FluxOR fluorescence; active compounds read high; B-score at 10 µM;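 active = fluorescence ratio B-score, a plate-corrected score, at least three library SD, with initial intensity B-score within 5 SD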
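System: Stable KCNQ1 CHO-K1 line | Incubation: 90 min dye loading and 20 min compound exposure, both at room temperature | Measure: Ratio B score | Medium: Assay buffer for compound exposure, DMSO matched across wells | Compound dosing: Single-concentration screen | Probe or stimulus: K+/Tl+ depolarizing stimulus | Measured by: Kinetic FluxOR fluorescence, 10 s baseline plus 110 s post-stimulus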
hERG rescue = compounds protecting human hERG from proarrhythmic drug block | Q12809 | CHO-hERG, FluxOR thallium flux, dofetilide IC70 present | activation (rescue from dofetilide block), less the hit threshold, % at 10 µM | 0.51% of 310,000 active | AID 1511;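 active = activation above the mean of controls blocked by dofetilide plus 5 SD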;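 note: thallium influx through hERG after potassium depolarization seen as dye fluorescence rise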
Kir21 inh = Kir2.1 (mouse) channel inhibition; B-score at 10 µM; 0.85% of 310,000 active; AID 1672; HEK293-Kir2.1, FluxOR thallium flux fluorescence; active compounds read low; P35561;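 active = fluorescence ratio B-score at or below minus 3 SD of library scores, with starting-brightness B-score within 2 SD, cut at about -4.2 in these data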;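 note: channel flux triggered by added potassium and thallium sulfate stimulus; B-score of peak minus minimum fluorescence over baseline after thallium stimulus; more negative B-score means stronger Kir2.1 block with less thallium influx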
KCNK9 inh = inhibitors of human KCNK9 two-pore domain potassium channel. Q9NPC2. HEK293 KCNK9, FluxOR thallium flux fluorescence; active compounds read low. B-score at 10 µM. 1.2% of 310,000 active;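 active = ratio B-score over 3 SD below the library mean, with starting fluorescence within 5 SD of its mean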;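 note: negative B-score means less thallium flux so channel inhibition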
KCNK3 block = human KCNK3 channel inhibition, primary screen. AID 602410. 0.84% of 340,000 active. O14649. B-score at 10 µM. CHO-KCNK3 thallium flux, FluxOR fluorescence; active compounds read low;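 active = B-score under library mean minus 4 SD, starting fluorescence ratio at most library mean plus 5 SD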;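 note: more negative B-score means stronger inhibition of thallium flux through KCNK3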
Numbers without * were called inactive; i = inactive; . = no result shown. In the library only some 3.7% were active in any assay of this set; here they are far more common.

SMILES | KCNQ1 inh | KCNQ1 act | hERG rescue | Kir21 inh | KCNK9 inh | KCNK3 block
C/C(=N\NC(=O)C1COc2ccccc2O1)c1ccc(N2CCOCC2)cc1 (configuration not stated) | i | 30* | 5.6* | 0.04 | i | i
CCOc1cc(CNCc2ccncc2)cc(Br)c1OCc1ccccc1F | i | i | -19 | -8* | i | i
O=C(Cc1cccs1)N1CCN(S(=O)(=O)c2cc(Cl)ccc2Cl)CC1 | i | i | -12 | -2 | i | i
COC(=O)/C=C1\OC(c2ccccc2)=CC1=O | 8* | i | -34 | -10* | i | .
CCC(C)C(NS(=O)(=O)c1ccc(C)cc1)C(=O)O (configuration not stated) | i | i | -4 | 0.55 | i | i
CCc1ccc(OCCCC(=O)Nc2ccc(S(=O)(=O)Nc3cc(C)nc(C)n3)cc2)cc1 | i | i | -5 | -0.75 | i | i
COc1cccc(C(C)NC(=O)Nc2cc(Cl)ccc2OC)c1 (configuration not stated) | i | i | -12 | -0.18 | i | i
Cc1sc2ncnc(N3CCC(C(=O)NNC(=O)c4ccc(Cl)cc4)CC3)c2c1C | i | i | -15 | 1.1 | i | i
Cc1ccc(NC(=O)CCCc2ccccc2)nc1 | 6* | i | -16 | 0.83 | i | i
COc1ccc(C2CCCN2CC(O)COc2ccccc2C(C)C)cc1 (configuration not stated) | i | i | -16 | -11* | i | i
Cc1ccc(-c2cn(-c3ccccc3)c(SCC(N)=O)n2)cc1C | i | i | -7 | 0.8 | i | i
CCOc1ccc2nc(/N=C/c3c(C)[nH]n(-c4ccc(C)cc4)c3=O)sc2c1 | i | 40* | 71* | 0.74 | i | i
COc1cc(CNC(C)(C)CO)cc(Br)c1OCc1ccc(Cl)cc1 | i | i | -21 | -4.8* | i | i
Cc1cccc(N2CCN(C(=O)Cn3sc4nc(C)cc(C)c4c3=O)CC2C)c1 (configuration not stated) | i | 14* | -8 | -2.1 | i | i
Cc1ccc(S(=O)(=O)NCCC(=O)N2CCCCCCC2)cc1 | i | i | -13 | -1 | i | i
Cc1ccc2nsnc2c1S(=O)(=O)N1CCN(C)CC1 | i | i | -1 | -0.32 | i | i
Cc1c(OCC(=O)N(C)c2ccccc2)ccc2c3c(c(=O)oc12)CCC3 | i | i | -7 | 0.52 | i | i
CCOC(=O)c1cnc2c(C)cccc2c1NCCc1ccc(OC)c(OC)c1 | i | i | -13 | -7.6* | i | i
CC(C)OC(=O)/C(=C/c1ccc2c(c1)c1ccccc1n2C)NC(=O)c1ccccc1 | i | i | -4 | 0.35 | -7.6* | i
COc1ccc(-c2cccc(CCC(=O)N3CCN(c4cc(C)ccc4C)CC3)c2)cc1 | . | . | . | . | . | i
CCOc1ccc(S(=O)(=O)N/N=C(\C)c2ccc(OC)cc2OC)cc1 | i | i | -7 | 0.39 | i | i
N=c1oc2cc(O)ccc2cc1C(=O)Nc1ccc(Cl)cc1 | 6* | i | -7 | 0.35 | i | i
Cc1cc(C)c(OCCCCN2CCC(C)CC2)c(Br)c1 | i | i | -10 | -5.5* | i | i
CC(C)Cc1nc2n[nH]c(N)c2c2c1CCCC2 | i | i | 2 | 0.06 | i | i
O=C(NC(=S)N1CCc2ccccc21)c1ccccc1 | i | i | 24* | 3.5 | i | i
SMILES | KCNQ1 inh | KCNQ1 act | hERG rescue | Kir21 inh | KCNK9 inh | KCNK3 block
O=C(NNC(=S)Nc1ccc(Cl)cc1)c1ccccc1OC(F)F | 8* | i | -11 | 0.03 | i | i
C(=N\Nc1nc(N2CCCCCC2)nc(N2CCCCCC2)n1)/c1ccccc1 | i | i | -2 | -0.12 | i | i
O=S(=O)(NCc1ccccc1)NCc1cccc(C(F)(F)F)c1 | i | i | -2 | 2.5 | i | i
CCN(C(=O)C1CCN(c2nc(-c3ccc(OC)cc3)no2)CC1)c1ccccc1 | i | i | -19 | 0.09 | i | i
Cc1ccccc1CSc1nnc(-c2cccs2)n1Cc1ccco1 | i | i | -20 | -1.3 | i | i
COc1cccc2cc(C(C)N(CCCN3CCOCC3)C(=S)Nc3c(C)cccc3C)oc12 (configuration not stated) | i | i | -8 | 1.6 | i | i
COc1ccc(Cl)cc1NC(=O)C1CCN(S(C)(=O)=O)CC1 | i | i | -11 | 0.26 | i | i
Clc1ccc(CONc2ncnc3nonc23)c(Cl)c1 | 7* | i | -25 | -1.6 | i | i
Cc1cc(O)c(-c2cc(O)c(C)cc2O)cc1O | i | i | -22 | -4.8* | i | i
O=C(N/N=C/c1ccc2ncccc2c1)c1ccco1 | 6* | i | -9 | -0.11 | i | i
O=C(NNC(=S)NC(=O)c1ccco1)c1ccc(F)cc1 | i | i | -8 | -0.18 | i | i
Cc1ccc(C)c(S(=O)(=O)NCCC(=O)N2CCCC(C(N)=O)C2)c1 (configuration not stated) | . | . | . | . | . | i
CCn1c(SCc2nc(-c3ccc(Cl)cc3)no2)nnc1-c1ccco1 | i | i | -6 | -4.7* | i | i
Cc1cc(C=C2C(=O)c3ccccc3C2=O)c(C)n1-c1ccc(Cl)cc1 | i | i | -9 | 1.8 | -7* | i
COc1cc(C)c(C(=O)Oc2cc(C)c(C(=O)O)c(O)c2C)c(O)c1C(=O)O | i | i | -3 | -1.1 | i | i
Fc1ccc(COc2ccccc2CNCc2ccncc2)cc1 | i | i | -4 | -2 | i | i
O=C(CCCNC(=O)c1ccc(Cl)cc1)Nc1ccc(Br)cc1 | i | i | -9 | -1.5 | i | i
Oc1c(N=Nc2ccccn2)ccc2ccccc12 | i | 29* | 25* | -0.01 | i | i
COc1cc(OC)cc(C(=O)NC(=S)NCCc2ccccc2)c1 | i | i | -6 | 0.72 | i | i
O=C(Nc1ccc(Cl)c(Cl)c1)Nc1ccc(Br)cc1F | 7* | i | -29 | -0.41 | i | i
Cc1ccc(Cl)cc1-n1c(SCC(=O)NCCC2=CCCCC2)nc2n[nH]c(C)c2c1=N | i | i | -12 | 0.15 | -7.2* | i
CC(C)(C)c1ccc(CN2C3=NCCCN3c3ccccc32)cc1 | 11* | i | -23 | -3.9 | i | i
Cc1ccc(Nc2cc(C)nc3ccc(C)cc23)cc1 | i | i | -13 | -6.7* | i | i
COc1ccccc1C(=O)NNC(=O)C(=O)Nc1ccc(C)cc1 | i | i | 47* | 0.68 | i | i
